Assay results published in ChEMBL document CHEMBL2417530, “Coumarin derivatives protect against ischemic brain injury in rats” (Eur J Med Chem, 2013).

Columns and labels:
[1] = Cytotoxicity against rat PC12 cells assessed as cell proliferation at 10 uM by MTT assay relative to control; format: cell-based, PC-12; conditions: read-out: Activity
Summary of the method: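 PC12 cells were grown in DMEM with 5% FBS, 5% horse serum and 2 mM glutamine at 37 °C, 5% CO2. They were seeded at 5×10^3 cells/well for 24 h, then exposed to 10 µM compound in full medium. Viability was read by MTT (5 mg/mL, 4 h) at 570 nm as % of control absorbance; n = 3.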

[2] = tested on: PC-12; experiment: Neuroprotective activity in rat PC12 cells assessed as attenuation of oxygen-glucose deprivation-induced cellular damage at 10 uM by MTT assay relative to control; format: functional
Summary of the method: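 PC12 cells were seeded at 5×10^3/well for 24 h. OGD insult was low-glucose medium plus 5 mM sodium dithionite for 24 h, given together with 10 µM compound. MTT (5 mg/mL) was added for 4 h and absorbance read at 570 nm. Viability was expressed as % of full-medium control; n = 3.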

| SMILES | viability at 10 µM [1] [%] | Activity [2] [%] |
| --- | --- | --- |
| COc1cc(OC)c2c(C)c(N3CCN(C)CC3)c(=O)oc2c1 | 100 | 49.6 |
| Cc1c(N2CCN(C)CC2)c(=O)oc2cc(O)cc(O)c12 | 107 | 52.7 |
| CCC(CC)CN1CCN(c2c(C)c3c(O)cc(O)cc3oc2=O)CC1 | 102 | 49.5 |
| Cc1c(N2CCN(c3cccc(C(F)(F)F)c3)CC2)c(=O)oc2cc(O)cc(O)c12 | 103 | 46.5 |
| Cc1c(CCN2CCN(C)CC2)c(=O)oc2cc(O)cc(O)c12 | 102 | 45.9 |
| Cc1c(N2CCN(C(=O)/C=C/c3ccccc3)CC2)c(=O)oc2cc(O)cc(O)c12 | 104 | 45.9 |
| Cc1c(N2CCN(C(=O)NCc3ccccc3)CC2)c(=O)oc2cc(O)cc(O)c12 | 102 | 49.6 |
| Cc1c(N2CCN(C(=O)Nc3ccc(F)cc3)CC2)c(=O)oc2cc(O)cc(O)c12 | 104 | 46.3 |
| Cc1c(N2CCN(C)CC2)c(=O)oc2cc(O)cc(OC3CCN(C)CC3)c12 | 139 | 19.9 |
| CCCCCCCCOc1cc(O)cc2oc(=O)c(N3CCN(C)CC3)c(C)c12 | 59.4 | 15.6 |
| Cc1c(CC(=O)N2CCN(C)CC2)c(=O)oc2cc(O)cc(O)c12 | 97.7 | 46.7 |
| Cc1c(N2CCN(C)CC2)c(=O)oc2cc(O)cc(OC3CCOC3)c12 (configuration not stated) | 107 | 52 |
| Cc1c(N2CCNCC2)c(=O)oc2cc(O)cc(O)c12 | 96.3 | 46.4 |
| Cc1c(N2CCN(C(=S)Nc3cccc(F)c3)CC2)c(=O)oc2cc(O)cc(O)c12 | 101 | 48.8 |
| Cc1c(N2CCN(c3ccc(F)cc3)CC2)c(=O)oc2cc(O)cc(O)c12 | 103 | 47 |
| Cc1cc(O)c2c(C)c(N3CCN(C)CC3)c(=O)oc2c1 | 99.5 | 47.3 |
| Cc1c(N2CCN(C)CC2)c(=O)oc2cc(O)cc(OCCN)c12 | 104 | 49.2 |
| Cc1c(N2CCN(C)CC2)c(=O)oc2cc(O)cc(OC3CCCC3)c12 | 181 | 33.8 |
| Cc1c(N2CCN(C)CC2)c(=O)oc2cc(N(C)C)ccc12 | 97.8 | 45.8 |
| Cc1c(N2CCN(C(=O)Nc3ccc(C(C)C)cc3)CC2)c(=O)oc2cc(O)cc(O)c12 | 97.3 | 46.3 |
| Cc1c(N2CCN(C(=O)Nc3ccccc3Oc3ccccc3)CC2)c(=O)oc2cc(O)cc(O)c12 | 97.9 | 49.3 |

| SMILES | viability at 10 µM [1] [%] | Activity [2] [%] |
| --- | --- | --- |
| CCCCNC(=S)N1CCN(c2c(C)c3c(O)cc(O)cc3oc2=O)CC1 | 103 | 48.9 |
| CCOc1cc(O)cc2oc(=O)c(N3CCN(C)CC3)c(C)c12 | 167 | 33.9 |
| CCC1CCC(Oc2ccc3c(C)c(N4CCN(C)CC4)c(=O)oc3c2)CC1 (configuration not stated) | 101 | 49.2 |
| Cc1c(N2CCN(S(=O)(=O)c3ccccc3)CC2)c(=O)oc2cc(O)cc(O)c12 | 97.4 | 49.7 |
| Cc1c(N2CCN(C)CC2)c(=O)oc2cc(O)cc(OCCCN)c12 | 107 | 40.5 |
| Cc1c(N2CCN(C)CC2)c(=O)oc2cc(O)cc(OCC3CC3)c12 | 184 | 37.7 |
| Cc1ccc(S(=O)(=O)NCCOc2cc(O)cc3oc(=O)c(N4CCN(C)CC4)c(C)c23)cc1 | 140 | 45.1 |
| Cc1c(N2CCN(C(c3ccc(F)cc3)c3ccc(F)cc3)CC2)c(=O)oc2cc(O)cc(O)c12 | 102 | 47.8 |
| Cc1c(N2CCN(C)CC2)c(=O)oc2cc(O)cc(OCCN3CCCCC3)c12 | 144 | 24.9 |
| COc1ccccc1N1CCN(c2c(C)c3c(O)cc(O)cc3oc2=O)CC1 | 102 | 46.8 |
| Cc1c(N2CCN(C)CC2)c(=O)oc2cc(O)cc(OCCNC(=O)OC(C)(C)C)c12 | 132 | 23.4 |
| Cc1c(N2CCN(C)CC2)c(=O)oc2cc(O)cc(OC3CCCCC3)c12 | 177 | 36.1 |
| Cc1c(N2CCN(C)CC2)c(=O)oc2cc(OCCN3CCCCC3)ccc12 | 95.4 | 45.3 |
| Cc1c(N2CCN(C)CC2)c(=O)oc2cc(O)cc(OCCc3ccccn3)c12 | 152 | 48.2 |
| Cc1c(N2CCN(C)CC2)c(=O)oc2cc(O)cc(OCCNS(C)(=O)=O)c12 | 103 | 40.3 |
| Cc1c(N2CCN(C)CC2)c(=O)oc2cc(O)cc(OCCCCl)c12 | 197 | 36.3 |
| CC(=O)Oc1cc(OC(C)=O)c2c(C)c(N3CCN(C)CC3)c(=O)oc2c1 | 102 | 46.6 |
| Cc1c(N2CCN(C)CC2)c(=O)oc2cc(O)cc(OCCN3CCOCC3)c12 | 108 | 56.9 |
| Cc1c(N2CCN(Cc3cc4c(cc3Cl)OCO4)CC2)c(=O)oc2cc(O)cc(O)c12 | 97.2 | 44.6 |
| Cc1c(N2CCN(C)CC2)c(=O)oc2cc(OCCN3CCCC3)ccc12 | 104 | 44.9 |
| CC(=O)Nc1ccc(S(=O)(=O)N2CCN(c3c(C)c4c(O)cc(O)cc4oc3=O)CC2)cc1 | 98.1 | 44.5 |

| SMILES | viability at 10 µM [1] [%] | Activity [2] [%] |
| --- | --- | --- |
| Cc1c(N2CCN(C)CC2)c(=O)oc2cc(O)ccc12 | 99 | 44.8 |
| CCCCCCCNC(=O)N1CCN(c2c(C)c3c(O)cc(O)cc3oc2=O)CC1 | 99.3 | 43.4 |
| Cc1c(N2CCN(C)CC2)c(=O)oc2cc(O)cc(OCCN(C)C)c12 | 104 | 61.5 |
| Cc1c(N2CCN(C)CC2)c(=O)oc2cc(O)cc(OCCCNC(=O)OC(C)(C)C)c12 | 153 | 15.8 |
| Cc1c(N2CCN(C)CC2)c(=O)oc2cc(O)cc(OC3CCN(C(=O)OC(C)(C)C)CC3)c12 | 137 | 51.5 |
| Cc1c(N2CCN(C(=O)c3ccccc3)CC2)c(=O)oc2cc(O)cc(O)c12 | 100 | 44.6 |
| Cc1ccc(COc2cc(O)cc3oc(=O)c(N4CCN(C)CC4)c(C)c23)c(C)c1 | 51.6 | 27.3 |
| COc1ccc(COc2ccc3c(C)c(N4CCN(C)CC4)c(=O)oc3c2)cc1 | 136 | 44.2 |
| Cc1c(N2CCN(C)CC2)c(=O)oc2cc(O)cc(OCCN3CCCC3)c12 | 135 | 48.2 |
| Cc1c(N2CCN(C)CC2)c(=O)oc2cc(OCCc3cccs3)ccc12 | 110 | 43.7 |
| COc1cc(O)c2c(C)c(N3CCN(C)CC3)c(=O)oc2c1 | 99.8 | 46.1 |
| Cc1c(N2CCN(C)CC2)c(=O)oc2cc(OCCN3CCOCC3)ccc12 | 101 | 49.3 |
| CCN1CCN(c2c(C)c3c(O)cc(O)cc3oc2=O)CC1 | 101 | 46.4 |
| Cc1cccc(N2CCN(c3c(C)c4c(O)cc(O)cc4oc3=O)CC2)c1C | 103 | 47.1 |
| Cc1c(N2CCN(Cc3ccccc3)CC2)c(=O)oc2cc(O)cc(O)c12 | 100 | 44.4 |
| Cc1c(N2CCN(C(=O)C(F)(F)F)CC2)c(=O)oc2cc(O)cc(O)c12 | 97.4 | 49.3 |
| Cc1c(N2CCN(C)CC2)c(=O)oc2cc(O)cc(OCc3nccs3)c12 | 108 | 54.7 |
| Cc1c(N2CCN(C)CC2)c(=O)oc2cc(O)cc(OCCc3cccs3)c12 | 178 | 39.1 |
| C=CC(=O)N1CCN(c2c(C)c3c(O)cc(O)cc3oc2=O)CC1 | 98.5 | 48.3 |
